pIC50: −log10 of the molar value. Calls of active or inactive are those of the source. No cut-off for these calls is given here.
Tests used:
Plasmodium berghei [1] = test: Antimalarial activity against chloroquine-sensitive Plasmodium berghei NK-173 infected in Swiss albino mouse assessed as host survival at 100 mg/kg, ip bid for 3 days measured on day 30; assay type: functional; conditions: NK-173, ip, route intraperitoneal
Summary of the method: (§1)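 Female Swiss albino mice (18–20 g) were infected i.v. on day 0 with 10^6 parasitized RBC in 0.2 ml PBS from a donor mouse, in groups of 10. Dosing was i.p. over days 0–3 and stopped if toxicity appeared. Chloroquine control was 100 µmoles/kg. Giemsa tail smears and RBC counts were taken on days 4, 7, 8, 9, 10 and 14. Mice were followed for deaths.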

Mus musculus [2] = test: Toxicity in chloroquine-sensitive Plasmodium berghei NK-173 infected Swiss albino mouse assessed as mortality at 38.5 mg/kg, ip administered 4 times per day for 3 days measured up to 4 days; assay type: organism-based; parameters: dose 38.5 mg/kg, route intraperitoneal; conditions: in vivo; summary of the method: as §1
Mus musculus [3] = test: Toxicity in chloroquine-sensitive Plasmodium berghei NK-173 infected Swiss albino mouse assessed as mortality at 38.5 mg/kg, ip qd for 3 days measured up to 4 days; assay type: organism-based; parameters: dose 38.5 mg/kg, route intraperitoneal; conditions: in vivo; summary of the method: as §1
Mus musculus [4] = test: Toxicity in chloroquine-sensitive Plasmodium berghei NK-173 infected Swiss albino mouse assessed as mortality at 76.9 mg/kg, ip qd for 3 days measured up to 4 days; assay type: organism-based; parameters: dose 76.9 mg/kg, route intraperitoneal; conditions: in vivo; summary of the method: as §1
Mus musculus [5] = test: Toxicity in chloroquine-sensitive Plasmodium berghei NK-173 infected Swiss albino mouse assessed as death day at 100 mg/kg, ip bid for 3 days measured up to 4 days; assay type: organism-based; parameters: dose 100 mg/kg, route intraperitoneal; conditions: in vivo; summary of the method: as §1
Plasmodium berghei [6] = test: Antimalarial activity against chloroquine-sensitive Plasmodium berghei NK-173 infected in Swiss albino mouse assessed as quantal survival at 38.5 mg/kg, ip administered 4 times per day for 3 days measured on day 14; assay type: functional, organism-based; parameters: dose 38.5 mg/kg; summary of the method: as §1
Plasmodium berghei [7] = test: Antimalarial activity against chloroquine-sensitive Plasmodium berghei NK-173 infected in Swiss albino mouse assessed as quantal survival at 38.5 mg/kg, ip qd for 3 days measured on day 14; assay type: functional, organism-based; parameters: dose 38.5 mg/kg; summary of the method: as §1
Plasmodium berghei [8] = test: Antimalarial activity against chloroquine-sensitive Plasmodium berghei NK-173 infected in Swiss albino mouse assessed as quantal survival at 76.9 mg/kg, ip qd for 3 days measured on day 14; assay type: functional, organism-based; parameters: dose 76.9 mg/kg; summary of the method: as §1
Plasmodium berghei [9] = test: Antimalarial activity against chloroquine-sensitive Plasmodium berghei NK-173 infected in Swiss albino mouse assessed as quantal survival at 100 mg/kg, ip bid for 3 days measured on day 14; assay type: functional, organism-based; parameters: dose 100 mg/kg; summary of the method: as §1
Plasmodium berghei [10] = test: Antimalarial activity against chloroquine-sensitive Plasmodium berghei NK-173 infected in Swiss albino mouse assessed as quantal survival at 38.5 mg/kg, ip qd for 3 days measured on day 10; assay type: functional, organism-based; parameters: dose 38.5 mg/kg; summary of the method: as §1
Plasmodium berghei [11] = test: Antimalarial activity against chloroquine-sensitive Plasmodium berghei NK-173 infected in Swiss albino mouse assessed as quantal survival at 76.9 mg/kg, ip qd for 3 days measured on day 10; assay type: functional, organism-based; parameters: dose 76.9 mg/kg; summary of the method: as §1
Plasmodium berghei [12] = test: Antimalarial activity against chloroquine-sensitive Plasmodium berghei NK-173 infected in Swiss albino mouse assessed as quantal survival at 38.5 mg/kg, ip qd for 3 days measured on day 9; assay type: functional, organism-based; parameters: dose 38.5 mg/kg; summary of the method: as §1
Plasmodium berghei [13] = test: Antimalarial activity against chloroquine-sensitive Plasmodium berghei NK-173 infected in Swiss albino mouse assessed as quantal survival at 38.5 mg/kg, ip administered 4 times per day for 3 days measured on day 8; assay type: functional, organism-based; parameters: dose 38.5 mg/kg; summary of the method: as §1
Plasmodium berghei [14] = test: Antimalarial activity against chloroquine-sensitive Plasmodium berghei NK-173 infected in Swiss albino mouse assessed as quantal survival at 38.5 mg/kg, ip administered 4 times per day for 3 days measured on day 7; assay type: functional, organism-based; parameters: dose 38.5 mg/kg; summary of the method: as §1
Plasmodium berghei [15] = test: Antimalarial activity against chloroquine-sensitive Plasmodium berghei NK-173 infected in Swiss albino mouse assessed as quantal survival at 76.9 mg/kg, ip qd for 3 days measured on day 7; assay type: functional, organism-based; parameters: dose 76.9 mg/kg; summary of the method: as §1
Plasmodium berghei [16] = test: Antimalarial activity against chloroquine-sensitive Plasmodium berghei NK-173 infected in Swiss albino mouse assessed as quantal survival at 38.5 mg/kg, ip qd for 3 days measured on day 7; assay type: functional, organism-based; parameters: dose 38.5 mg/kg; summary of the method: as §1
Plasmodium berghei [17] = test: Antimalarial activity against chloroquine-sensitive Plasmodium berghei NK-173 infected in Swiss albino mouse assessed as reduction parasitemia at 38.5 mg/kg, ip qd […] by Giemsa staining relative to control; assay type: functional; parameters: scale not given: the % may be the effect or the level left; conditions: route intraperitoneal
Summary of the method: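 Four-day Peters test in female Swiss albino mice (18–20 g), groups of 10. Infected i.v. on day 0 with 10^6 parasitized RBC in 0.2 ml PBS, then dosed i.p. on days 0–3, stopped if toxicity appeared. Parasitemia read from Giemsa-stained tail-blood smears and reported as % reduction at day 4.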

Plasmodium berghei [18] = test: Antimalarial activity against chloroquine-sensitive Plasmodium berghei NK-173 infected in Swiss albino mouse assessed as reduction parasitemia at 76.9 mg/kg, […] by Giemsa staining relative to control; assay type: functional; parameters: scale not given: the % may be the effect or the level left; conditions: route intraperitoneal
Plasmodium falciparum = test: Antimalarial activity against Plasmodium falciparum 3D7 infected in human O positive erythrocytes assessed as reduction of parasite growth after 24 to 44 hrs by Giemsa staining; assay type: functional, organism-based
Summary of the method: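 Sorbitol-synchronized ring-stage 3D7 parasites in O+ erythrocytes (5% v/v suspension, 0.5% parasitemia) exposed to compounds from DMSO stock for 44 h at 37 °C. Growth measured by pLDH ELISA after freeze-thaw hemolysis and by Giemsa thin smears at 24 and 44 h, counting at least 5000 erythrocytes. Expressed as % reduction against medium-only control.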

[19] = Cytotoxicity against Swiss mouse peritoneal macrophages at 20 uM after 5 days by MTT assay; assay type: cell-based, Peritoneal macrophage cell
Summary of the method: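 Thioglycolate-elicited peritoneal macrophages from female Swiss mice, 5 × 10^4/well in RPMI 1640 with 10% FCS, 25 mM Hepes and 2 mM L-glutamine. Washed at 4 h to remove fibroblasts. Drug-containing medium added at 48 h, stopped at day 5. Viability read by MTT.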

[20] = test system: Trypanosoma brucei brucei; test: Trypanocidal activity against Trypanosoma brucei brucei by drug incubation infectivity test; assay type: functional; conditions: read-out: MEC
Leishmania donovani [21] = test: Antileishmanial activity against amastigotes forms of Leishmania donovani MHOM/ET/67/HU3 infected in Swiss mouse peritoneal macrophages at 20 uM after 5 days; assay type: functional, organism-based
Summary of the method: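 Peritoneal macrophages from female Swiss mice (18–20 g) infected after 24 h with stationary-phase L. donovani promastigotes at 10 parasites per macrophage. Free promastigotes removed at 18 h, then amastigotes treated. Medium with drug renewed at 48 h, stopped at day 5. Percentage of infected macrophages scored microscopically after Giemsa staining. Run in triplicate.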

Leishmania donovani [22] = test: Antileishmanial activity against promastigote forms of Leishmania donovani MHOM/ET/67/HU3 after 3 days by MTT assay; assay type: functional, organism-based; conditions: MHOM/ET/67/HU3, 72 h
Summary of the method: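 Log-phase promastigotes at 10^6 cells/mL in supplemented M-199. Serial dilutions gave final concentrations of 100 µM to 50 nM, in triplicate. Incubated 3 days at 27 °C, dark, 5% CO2. Viability read by MTT reduction, with Triton X100/HCl lysis and absorbance at 570 nm. IC50 ± SD.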

Plasmodium berghei [23] = test: Antimalarial activity against chloroquine-sensitive Plasmodium berghei NK-173 infected in Swiss albino mouse assessed as host survival at 38.5 mg/kg, ip administered 4 times per day for 3 days measured on day 30; assay type: functional; conditions: NK-173, ip, route intraperitoneal; summary of the method: as §1
Plasmodium berghei [24] = test: Antimalarial activity against chloroquine-sensitive Plasmodium berghei NK-173 infected in Swiss albino mouse assessed as host survival at 38.5 mg/kg, ip qd for 3 days measured on day 30; assay type: functional; conditions: NK-173, ip, route intraperitoneal; summary of the method: as §1
Plasmodium berghei [25] = test: Antimalarial activity against chloroquine-sensitive Plasmodium berghei NK-173 infected in Swiss albino mouse assessed as host survival at 76.9 mg/kg, ip qd for 3 days measured on day 30; assay type: functional; conditions: NK-173, ip, route intraperitoneal; summary of the method: as §1

## COc1cc(-c2c3nc(c(N4C(=O)CC[C@H]4C(=O)O)c4ccc([nH]4)c(-c4cc(OC)c(OC)c(OC)c4)c4nc(cc5ccc2[nH]5)C=C4)C=C3)cc(OC)c1OC
Plasmodium berghei [1]
  survival at 100 mg/kg: 0%
Mus musculus [2]
  Activity: Non-toxic
Mus musculus [3]
  Activity: Non-toxic
Mus musculus [4]
  Activity: Non-toxic
Mus musculus [5]
  Time: 2 days
Plasmodium berghei [6]
  Survival: inactive
Plasmodium berghei [7]
  Survival: inactive
Plasmodium berghei [8]
  Survival: inactive
Plasmodium berghei [9]
  Survival: inactive
Plasmodium berghei [10]
  Survival: inactive
Plasmodium berghei [11]
  Survival: inactive
Plasmodium berghei [12]
  Survival: inactive
Plasmodium berghei [13]
  Survival: Active
Plasmodium berghei [14]
  Survival: Active
Plasmodium berghei [15]
  Survival: Active
Plasmodium berghei [16]
  Survival: Active
Plasmodium berghei [17]
  Activity: 0%
Plasmodium berghei [18]
  Activity: 40%
Plasmodium falciparum
  pIC50: 7.70
[19]
  CC50 at 120 h: > 100 µM
[20]
  minimal effective concentration: 25 µM
Leishmania donovani [21]
  Activity: inactive
Leishmania donovani [22]
  pIC50: 4.24
Plasmodium berghei [23]
  survival at 38.5 mg/kg: 0%
Plasmodium berghei [24]
  survival at 38.5 mg/kg: 0%
Plasmodium berghei [25]
  survival at 76.9 mg/kg: 0%

— ChEMBL document CHEMBL2417506, “Synthesis and antiprotozoal activity of original porphyrin precursors and derivatives” (Eur J Med Chem, 2013)
